In ChEMBL document CHEMBL5678798 (Clin Cancer Res, 2009):
The source made the active and inactive calls. The calls are words filed in the database; no cut-off is given here.

Key:
[1] = Inhibition of recombinant mouse N-terminal 6His-tagged full length P110alpha/full length mouse […] expressed in baculovirus infected Sf21 cells at 0.3 uM by filter binding assay relative to control; conditions: condition cancer
NCI-H929 = assay: Induction of cell cycle arrest in human NCI-H929 cells assessed as cells accumulation at G2 phase at 1 umol/L incubated for 48 hrs by propidium iodide staining based flow cytometric analysis (reference value: 33%); assay type: functional; conditions: dose 1 µmol/L, at 1 µM
In short: (§1)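 COLO 205, MCF-7 or NCI-H929 cells seeded in 96-well plates overnight at 37°C, then exposed to DMSO or increasing compound concentrations for 24 or 48 h. Fixed and stained with propidium iodide (Vindelov method), then analysed by flow cytometry for sub-G1, G1, S and G2-M fractions. Experiment repeated twice.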

[2] = target: Mitogen-activated protein kinase 9 (Homo sapiens, UniProt P45984); assay: Inhibition of JNK2 (unknown origin)
NCI-H1299 = assay: Antiproliferative activity against human NCI-H1299 cells assessed as reduction in cell viability after 72 hrs by CellTiter-Glo assay; assay type: functional, cell-based; conditions: NCI-H1299, 72 h
In short: (§2)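 Cells seeded in 96-well plates, left overnight at 37°C, then exposed to a range of test concentrations for 72 h. Viability read by CellTiter-Glo luminescence; IC50 from four-parameter curve fit. Lines kept at 37°C, 5% CO2, in recommended growth medium.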

[3] = target: Dual specificity tyrosine-phosphorylation-regulated kinase 2 (Homo sapiens) (UniProt Q92630); assay: Inhibition of 6His-tagged recombinant full-length human DYRK2 expressed in baculovirus infected Sf21 cells at 3 uM by filter binding assay relative to control
In short: (§3)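 KinaseProfiler panel of 233 kinases: radiometric filter-binding activity assays with compound at 0.3 or 3 µmol/L. Read-out is percent inhibition.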

[4] = target: Tyrosine-protein kinase Fer (Homo sapiens, UniProt P16591); assay: Inhibition of N-terminal His6 tagged recombinant human Fer (541 to end residues) expressed in baculovirus infected Sf21 cells by filter binding assay
Chain of Tyrosine-protein kinase Fer (P16591 whole entry): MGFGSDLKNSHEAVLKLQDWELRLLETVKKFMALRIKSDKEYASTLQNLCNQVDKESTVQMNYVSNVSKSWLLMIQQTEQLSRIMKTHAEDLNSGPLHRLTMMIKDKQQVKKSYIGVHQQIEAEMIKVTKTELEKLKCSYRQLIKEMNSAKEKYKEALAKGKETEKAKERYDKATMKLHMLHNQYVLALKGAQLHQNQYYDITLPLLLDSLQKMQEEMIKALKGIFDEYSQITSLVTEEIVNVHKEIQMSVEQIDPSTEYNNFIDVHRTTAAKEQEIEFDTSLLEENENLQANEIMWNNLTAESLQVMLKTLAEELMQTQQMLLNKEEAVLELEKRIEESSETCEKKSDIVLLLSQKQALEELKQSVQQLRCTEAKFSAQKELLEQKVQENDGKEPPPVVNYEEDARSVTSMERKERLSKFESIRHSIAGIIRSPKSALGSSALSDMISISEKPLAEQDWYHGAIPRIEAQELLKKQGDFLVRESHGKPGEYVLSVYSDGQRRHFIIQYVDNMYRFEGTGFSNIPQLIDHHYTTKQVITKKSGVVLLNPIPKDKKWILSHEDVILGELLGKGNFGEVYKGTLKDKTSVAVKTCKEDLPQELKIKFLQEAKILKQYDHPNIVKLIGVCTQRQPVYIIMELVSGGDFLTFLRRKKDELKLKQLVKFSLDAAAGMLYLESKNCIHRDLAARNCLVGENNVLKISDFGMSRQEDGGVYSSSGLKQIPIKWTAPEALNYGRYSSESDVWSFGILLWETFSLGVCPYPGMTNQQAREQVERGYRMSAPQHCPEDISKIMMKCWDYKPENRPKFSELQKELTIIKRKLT

SK-N-MC = assay: Antiproliferative activity against human SK-N-MC cells assessed as reduction in cell viability after 72 hrs by CellTiter-Glo assay; assay type: functional, cell-based; in short: as §2
L-363 = assay: Antiproliferative activity against human L-363 cells assessed as reduction in cell viability after 72 hrs by CellTiter-Glo assay; assay type: functional, cell-based; conditions: L-363, 72 h; in short: as §2
[5] = target: Insulin receptor (Mus musculus) (UniProt P15208); conditions: CD-1, dose 30.0 mg/kg, route po, time 21.0 day
Chain of Insulin receptor (Mus musculus) (P15208 28-748 limits assumed): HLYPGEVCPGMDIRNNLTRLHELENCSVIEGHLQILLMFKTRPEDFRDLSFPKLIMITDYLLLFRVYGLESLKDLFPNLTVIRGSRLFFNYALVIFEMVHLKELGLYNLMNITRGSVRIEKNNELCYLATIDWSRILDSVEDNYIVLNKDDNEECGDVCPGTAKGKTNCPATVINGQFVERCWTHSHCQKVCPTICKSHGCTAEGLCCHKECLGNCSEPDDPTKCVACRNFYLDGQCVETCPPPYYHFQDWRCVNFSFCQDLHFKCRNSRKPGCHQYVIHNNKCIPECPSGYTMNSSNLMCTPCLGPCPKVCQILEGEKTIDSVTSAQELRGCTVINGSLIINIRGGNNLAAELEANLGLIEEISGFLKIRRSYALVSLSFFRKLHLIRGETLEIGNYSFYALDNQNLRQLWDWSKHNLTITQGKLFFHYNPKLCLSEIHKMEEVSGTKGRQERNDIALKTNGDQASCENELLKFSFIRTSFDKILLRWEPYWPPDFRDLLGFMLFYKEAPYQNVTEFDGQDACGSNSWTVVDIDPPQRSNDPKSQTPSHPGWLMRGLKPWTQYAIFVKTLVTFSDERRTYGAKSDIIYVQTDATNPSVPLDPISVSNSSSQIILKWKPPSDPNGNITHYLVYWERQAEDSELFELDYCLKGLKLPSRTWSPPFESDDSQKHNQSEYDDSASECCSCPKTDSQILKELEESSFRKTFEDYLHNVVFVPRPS
Chain of Insulin receptor (Mus musculus) (P15208 753-1372 limits assumed): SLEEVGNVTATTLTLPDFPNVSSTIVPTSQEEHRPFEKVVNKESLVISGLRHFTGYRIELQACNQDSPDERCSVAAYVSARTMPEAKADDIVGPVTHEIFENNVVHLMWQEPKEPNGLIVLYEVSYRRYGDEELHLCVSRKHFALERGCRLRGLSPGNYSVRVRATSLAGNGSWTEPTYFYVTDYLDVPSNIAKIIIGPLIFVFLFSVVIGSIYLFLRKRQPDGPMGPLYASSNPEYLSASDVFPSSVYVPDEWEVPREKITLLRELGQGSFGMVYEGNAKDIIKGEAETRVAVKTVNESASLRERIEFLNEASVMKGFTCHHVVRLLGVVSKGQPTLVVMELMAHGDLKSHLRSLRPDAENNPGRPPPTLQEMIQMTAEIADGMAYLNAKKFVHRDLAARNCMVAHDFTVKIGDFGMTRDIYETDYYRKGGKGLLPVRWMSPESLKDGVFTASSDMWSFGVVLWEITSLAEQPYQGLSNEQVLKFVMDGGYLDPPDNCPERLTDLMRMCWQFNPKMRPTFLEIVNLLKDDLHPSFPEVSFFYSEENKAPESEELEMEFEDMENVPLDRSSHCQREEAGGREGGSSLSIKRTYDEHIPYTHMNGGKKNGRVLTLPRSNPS

NIH-3T3/LISN = assay: In vivo inhibition of IGF1R in mouse NIH-3T3/LISN cells implanted in IGF1-stimulated nu/nu CD-1 mouse assessed as reduction in IGF1R phosphorylation at 30 mg/kg, po pretreated for 48 to 72 hrs followed by IGF1 stimulation and measured after 10 min by […] relative to control; assay type: functional, organism-based; conditions: time 2880-4330 min
In short: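 Time course: tumor-bearing female nu/nu CD-1 mice, three per group, given a single oral 30 mg/kg dose or vehicle. IGF-I given 10 min before blood and tumor collection at each time point. Tumor phospho-IGF-IR/total IGF-IR measured by capture-plate europium phosphotyrosine assay and expressed as % of ligand-stimulated control.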

[6] = target: Proto-oncogene tyrosine-protein kinase Src (Homo sapiens, UniProt P12931); assay: Inhibition of SRC1 (unknown origin)
Chain of Proto-oncogene tyrosine-protein kinase Src (P12931 2-536 limits assumed): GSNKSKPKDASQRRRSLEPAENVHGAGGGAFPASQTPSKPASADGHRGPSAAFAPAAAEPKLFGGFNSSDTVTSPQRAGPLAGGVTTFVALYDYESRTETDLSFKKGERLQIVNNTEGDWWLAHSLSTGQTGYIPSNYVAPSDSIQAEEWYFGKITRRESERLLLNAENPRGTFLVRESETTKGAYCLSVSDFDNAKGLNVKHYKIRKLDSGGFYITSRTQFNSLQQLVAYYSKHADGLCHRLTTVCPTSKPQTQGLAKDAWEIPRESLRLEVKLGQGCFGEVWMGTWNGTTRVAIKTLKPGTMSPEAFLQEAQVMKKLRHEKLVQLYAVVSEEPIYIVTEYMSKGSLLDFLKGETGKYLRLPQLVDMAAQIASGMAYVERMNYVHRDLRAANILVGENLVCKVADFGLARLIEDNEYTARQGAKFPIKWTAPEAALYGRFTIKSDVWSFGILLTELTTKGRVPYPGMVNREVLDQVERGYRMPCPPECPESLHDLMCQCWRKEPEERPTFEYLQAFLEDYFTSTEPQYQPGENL

[7] = target: Mitogen-activated protein kinase kinase kinase 9 (Homo sapiens) (UniProt P80192); assay: Inhibition of N-terminal 6His-tagged recombinant human MLK1 (134 to 414 residues) expressed in baculovirus infected Sf21 cells at 3 uM by filter binding assay relative to control
In short: (§4)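 Outsourced single-concentration screen in a commercial panel of 233 protein kinases, run as radiometric filter-binding activity assays. Test agent was tested at 0.3 or 3 µmol/L, as given in each line, from a 10 mmol/L DMSO stock. Activity is expressed as percent inhibition relative to control.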

MCF7 = assay: Induction of cell cycle arrest in human MCF7 cells assessed as effect on sub-2N-DNA content at 0.03 to 10 uM incubated for 24 to 48 hrs by propidium iodide staining based flow cytometric analysis; assay type: functional; conditions: dose 0.03-10 µM, time lower 24.0 hrs, time upper […]; in short: as §1
[8] = target: Tyrosine-protein kinase SYK (Homo sapiens, UniProt P43405); assay: Inhibition of SYK (unknown origin)
[9] = target: Calcium/calmodulin-dependent protein kinase kinase 2 (Homo sapiens, UniProt Q96RR4); assay: Inhibition of CAMKK2 (unknown origin)
[10] = target: Serine/threonine-protein kinase PLK1 (Homo sapiens) (UniProt P53350); assay: Inhibition of N-terminal 6His-tagged recombinant human Plk1 expressed in baculovirus infected Sf21 cells at 0.3 uM by filter binding assay relative to control; in short: as §4
[11] = target: Mitogen-activated protein kinase kinase kinase 5 (Homo sapiens, UniProt Q99683); assay: Inhibition of ASK1 (unknown origin)
Chain of Mitogen-activated protein kinase kinase kinase 5 (Q99683 whole entry): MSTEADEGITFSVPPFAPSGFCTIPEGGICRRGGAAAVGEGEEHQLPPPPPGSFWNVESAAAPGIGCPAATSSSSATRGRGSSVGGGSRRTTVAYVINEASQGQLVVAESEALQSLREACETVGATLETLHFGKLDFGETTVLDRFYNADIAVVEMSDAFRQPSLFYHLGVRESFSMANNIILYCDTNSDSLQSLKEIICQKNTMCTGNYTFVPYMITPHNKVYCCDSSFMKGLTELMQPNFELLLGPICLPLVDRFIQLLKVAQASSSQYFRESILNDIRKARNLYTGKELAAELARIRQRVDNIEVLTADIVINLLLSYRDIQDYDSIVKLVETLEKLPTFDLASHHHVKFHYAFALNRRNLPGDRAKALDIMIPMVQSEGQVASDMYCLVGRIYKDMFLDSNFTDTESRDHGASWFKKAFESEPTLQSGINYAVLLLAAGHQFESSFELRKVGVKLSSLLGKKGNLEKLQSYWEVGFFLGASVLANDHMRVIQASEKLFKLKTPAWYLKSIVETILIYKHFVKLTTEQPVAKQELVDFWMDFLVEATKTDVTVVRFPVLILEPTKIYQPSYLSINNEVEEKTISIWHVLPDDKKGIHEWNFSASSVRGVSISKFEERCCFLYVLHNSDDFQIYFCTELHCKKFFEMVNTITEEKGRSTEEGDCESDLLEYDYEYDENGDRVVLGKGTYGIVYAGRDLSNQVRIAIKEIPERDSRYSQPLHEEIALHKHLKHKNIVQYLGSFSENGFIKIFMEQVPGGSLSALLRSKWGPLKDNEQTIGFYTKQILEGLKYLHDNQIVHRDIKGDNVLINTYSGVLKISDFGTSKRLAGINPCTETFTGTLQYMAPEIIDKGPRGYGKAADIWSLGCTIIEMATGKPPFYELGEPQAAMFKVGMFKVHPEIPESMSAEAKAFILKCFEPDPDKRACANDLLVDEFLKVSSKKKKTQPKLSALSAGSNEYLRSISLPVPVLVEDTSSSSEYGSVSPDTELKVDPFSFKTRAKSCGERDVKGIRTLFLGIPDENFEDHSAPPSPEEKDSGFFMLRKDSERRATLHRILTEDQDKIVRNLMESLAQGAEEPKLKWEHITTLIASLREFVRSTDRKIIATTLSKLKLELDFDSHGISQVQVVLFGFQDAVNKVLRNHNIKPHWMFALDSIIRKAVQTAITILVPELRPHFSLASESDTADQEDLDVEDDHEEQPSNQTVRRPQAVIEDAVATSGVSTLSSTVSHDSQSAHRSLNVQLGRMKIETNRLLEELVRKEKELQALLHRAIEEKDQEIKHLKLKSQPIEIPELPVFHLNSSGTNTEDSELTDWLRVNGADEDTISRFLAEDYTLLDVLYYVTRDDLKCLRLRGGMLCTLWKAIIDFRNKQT

[12] = target: Tyrosine-protein kinase ABL2 (Homo sapiens) (UniProt P42684); assay: Inhibition of N-terminal His6-tagged recombinant human Arg (38 to end residues) expressed in baculovirus infected Sf21 cells at 3 uM by filter binding assay relative to control
[13] = target: Insulin receptor (Mus musculus) (UniProt P15208); conditions: CD-1, dose 10-60 mg/kg, route po, time 242.0 min
[14] = target: Ribosomal protein S6 kinase alpha-4 (Homo sapiens, UniProt O75676); assay: Inhibition of N-terminal His6-tagged recombinant human MSK2 (2 to end residues) expressed in baculovirus infected Sf21 cells by filter binding assay
[15] = target: NUAK family SNF1-like kinase 1 (Homo sapiens) (UniProt O60285); assay: Inhibition of N-terminal 6His-tagged recombinant human ARK5 (2 to end residues) expressed in baculovirus infected Sf21 cells at 0.3 uM by filter binding assay relative to control; in short: as §3
Chain of NUAK family SNF1-like kinase 1 (Homo sapiens) (O60285 whole entry): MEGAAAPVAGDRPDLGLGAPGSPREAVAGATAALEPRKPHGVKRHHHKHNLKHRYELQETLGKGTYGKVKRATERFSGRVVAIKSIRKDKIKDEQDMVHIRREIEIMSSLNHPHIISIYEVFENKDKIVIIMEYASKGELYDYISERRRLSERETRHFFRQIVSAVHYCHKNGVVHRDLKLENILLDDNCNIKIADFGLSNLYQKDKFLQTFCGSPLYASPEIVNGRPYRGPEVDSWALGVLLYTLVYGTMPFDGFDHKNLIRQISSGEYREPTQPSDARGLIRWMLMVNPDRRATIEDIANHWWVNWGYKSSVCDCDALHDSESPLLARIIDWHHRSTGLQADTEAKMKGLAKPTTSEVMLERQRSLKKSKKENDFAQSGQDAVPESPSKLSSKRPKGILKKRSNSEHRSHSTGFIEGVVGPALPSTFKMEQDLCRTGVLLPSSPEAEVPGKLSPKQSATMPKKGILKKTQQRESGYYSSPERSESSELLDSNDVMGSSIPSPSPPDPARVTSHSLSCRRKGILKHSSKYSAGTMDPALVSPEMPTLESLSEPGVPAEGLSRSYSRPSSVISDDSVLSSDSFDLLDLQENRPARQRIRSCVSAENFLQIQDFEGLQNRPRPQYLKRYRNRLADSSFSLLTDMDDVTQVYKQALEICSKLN

SK-OV-3 = assay: Antiproliferative activity against human SK-OV-3 cells assessed as reduction in cell viability after 72 hrs by CellTiter-Glo assay; assay type: functional, cell-based; conditions: SK-OV-3, 72 h; in short: as §2
[16] = target: 3-phosphoinositide-dependent protein kinase 1 (Homo sapiens, UniProt O15530); assay: Inhibition of PDK1 (unknown origin)
[17] = target: cAMP-dependent protein kinase catalytic subunit PRKX (Homo sapiens) (UniProt P51817); assay: Inhibition of N-terminal 6His-tagged recombinant full-length human PrKX expressed in baculovirus infected Sf21 cells at 3 uM by filter binding assay relative to control; in short: as §3
[18] = target: Serine/threonine-protein kinase TAO2 (Homo sapiens) (UniProt Q9UL54); assay: Inhibition of N-terminal 6His-tagged recombinant human TAO2 expressed in Sf21 cells at 3 uM by filter binding assay relative to control; in short: as §4
[19] = target: Proto-oncogene tyrosine-protein kinase receptor Ret (Homo sapiens) (UniProt P07949); assay: Inhibition of N-Terminal GST-tagged recombinant human Ret (658 to end residues) expressed in baculovirus infected Sf21 cells at 0.3 uM by filter binding assay relative to control; in short: as §3

Structure (SMILES): CCc1cc(Nc2nccc(-c3c(-c4ccc(OC)c(C(=O)Nc5c(F)cccc5F)c4)nc4ccccn34)n2)c(OC)cc1N1CCC(N2CCN(S(C)(=O)=O)CC2)CC1
- inhibition at 0.3 µM [1]: 0%
- Activity (NCI-H929): 8%
- IC50 [2]: > 10 µM
- IC50 (NCI-H1299): > 20 µM
- inhibition [3]: -8%
- IC50 [4]: 0.013 µM
- IC50 (SK-N-MC): 0.043 µM
- IC50 (L-363): 0.165 µM
- inhibition [5]: inactive
- inhibition (NIH-3T3/LISN): inactive
- IC50 [6]: > 10 µM
- inhibition [7]: -8%
- Activity (MCF7): inactive
- IC50 [8]: 3.2 µM
- IC50 [9]: > 10 µM
- inhibition [10]: -8%
- IC50 [11]: > 25 µM
- inhibition [12]: 33%
- inhibition [13]: inactive
- IC50 [14]: 3.64 µM
- inhibition [15]: 4%
- IC50 (SK-OV-3): > 20 µM
- IC50 [16]: > 10 µM
- inhibition [17]: 1%
- inhibition [18]: 1%
- inhibition [19]: 30%
